# Test results from ChEMBL document CHEMBL3244139, “Antiarrhythmic activity of p-hydroxy-N-(2-diethylaminoethyl) benzamide (the p-hydroxy isostere of procainamide) in dogs and mice” (J Med Chem, 1977).
# Active and inactive are the calls of the source. The rule behind the calls is not given here.
# Columns and labels:
# Mus musculus [1] = test: Antiarrhythmic activity in ICR mouse assessed as protection against chloroform-induced ventricular fibrillation at 100 mg/kg, ip; type: functional, organism-based; set-up: dose 100 mg/kg; conditions: Heart
# Outline: (§1)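 ICR male mice, 28-35 days old, average weight 25 g, dosed ip. After 10 min they were placed in a chloroform jar and anesthetized. A mouse counted as protected if no intermittent or continuous ventricular fibrillation appeared before breathing ceased. Definite fibrillation counted as unprotected even if it later changed rhythm. Eight mice per dose.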
# Mus musculus [2] = test: Antiarrhythmic activity in ICR mouse assessed as protection against chloroform-induced ventricular fibrillation at 233 to 240 mg/kg, ip; type: functional; outline: as §1
# Canis familiaris [3] = test: Antiarrhythmic activity in aconitine-induced mongrel dog arrhythmic model assessed as atrial rate at 59 +/- 25 mg/kg, iv after 16 +/- 10 mins from end of infusion; type: functional, Canis lupus familiaris, Heart
# [4] = Antiarrhythmic activity in mongrel dog Purkinje fiber assessed as 50% repolarization time at 20 ug/ml by Single Cell Potentials/electrophysiological technique (reference value: 236 +/- 9 ms); type: functional, Canis lupus familiaris
# [5] = Antiarrhythmic activity in mongrel dog Purkinje fiber assessed as rate of phase 0 depolarization (dV/dt) at 20 ug/ml by Single Cell Potentials/electrophysiological technique (reference value: 478 +/- 67 V/s); type: functional, Canis lupus familiaris
# [6] = Antiarrhythmic activity in mongrel dog Purkinje fiber assessed as action potential at 5 ug/ml (reference value: 127 +/- 2 mV) by Single Cell Potentials/electrophysiological technique; type: functional, Canis lupus familiaris
# Plasma [7] = test: Drug metabolism in mongrel dog assessed as p-hydroxy-N-(2-diethylaminoethyl)benzamide level in plasma; type: ADME, cell-free, Canis lupus familiaris
# Outline: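 Dog plasma sampled when infusion ended. Extracted with NaCl and internal standard and run on TLC (benzene/28% ammonia/acetone/dioxane 5:8:80:5). Quantified by reflectance densitometry, 260-nm illumination, as fluorescence quenching. Peak areas read against standard curves, linear over 0.1-0.8 µg per plate.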
# Mus musculus [8] = test: Antiarrhythmic activity in ip dosed ICR mouse assessed as protection against chloroform-induced ventricular fibrillation; type: functional; conditions: Heart
# Outline: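 Male ICR mice, 28-35 days, mean 25 g, given drug ip, then after 10 min exposed to chloroform in a jar until breathing stopped. Protection meant no intermittent or continuous ventricular fibrillation at any point. Eight mice per dosage interval.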
# Canis familiaris [9] = test: Antiarrhythmic activity in aconitine-induced mongrel dog arrhythmic model assessed as mean arterial blood pressure measured at end of infusion at 59 +/- 25 mg/kg, iv (reference value: 70 +/- 8 mmHg); type: functional, Canis lupus familiaris, Artery
# [10] = Antiarrhythmic activity in mongrel dog Purkinje fiber assessed as 50% repolarization time at 5 ug/ml by Single Cell Potentials/electrophysiological technique (reference value: 200 +/- 6 ms); type: functional, Canis lupus familiaris
# [11] = Antiarrhythmic activity in mongrel dog Purkinje fiber assessed as spontaneous intrinsic rate at 5 ug/ml by Single Cell Potentials/electrophysiological technique (reference value: 19 +/- 4 BPM); type: functional, Canis lupus familiaris
# [12] = Toxicity in ip dosed ICR mouse assessed as acute mortality; type: organism-based; conditions: in vivo
# Outline: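 Male ICR mice, 28-35 days old (av wt 26 g), in groups of ten per dose level, given drug ip. Deaths recorded at 10, 15, 30, 60, 120 and 210 min after injection to set acute mortality.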
# Canis familiaris [13] = test: Antiarrhythmic activity in aconitine-induced mongrel dog arrhythmic model assessed as atrial rate measured at end of infusion at 59 +/- 25 mg/kg, iv; type: functional, Canis lupus familiaris, Heart
# [14] = Antiarrhythmic activity in mongrel dog Purkinje fiber assessed as 90% repolarization time at 20 ug/ml by Single Cell Potentials/electrophysiological technique (reference value: 302 +/- 12 ms); type: functional, Canis lupus familiaris
# [15] = Antiarrhythmic activity in mongrel dog Purkinje fiber assessed as maximum diastolic potential at 20 ug/ml (reference value: -93 +/- 2 mV) by Single Cell Potentials/electrophysiological technique; type: functional, Canis lupus familiaris
# [16] = Therapeutic index, ratio of LD50 for ICR mouse assessed as acute mortality to ED50 for protection against chloroform-induced ventricular fibrillation in ICR mouse; type: organism-based, Cardiac ventricle; conditions: in vivo, read-out: Ratio LD50/ED50
# Outline: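 Male ICR mice, 28-35 days old, dosed ip. For ED50, 8 mice per dose went into a chloroform jar 10 min after dosing and were kept there until breathing stopped; mice with no intermittent or continuous ventricular fibrillation counted as protected. ED50 was derived by Litchfield-Wilcoxon. LD50 came from acute mortality in 10 mice per dose. Index reported as LD50/ED50.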
# [17] = Antiarrhythmic activity in mongrel dog Purkinje fiber assessed as action potential at 20 ug/ml (reference value: 128 +/- 3 mV) by Single Cell Potentials/electrophysiological technique; type: functional, Canis lupus familiaris
# Canis familiaris [18] = test: Antiarrhythmic activity in aconitine-induced mongrel dog arrhythmic model assessed as decrease in ventricular rate measured at end of infusion at 59 +/- 25 mg/kg, iv (reference value: 205 +/- 65 BPM); type: functional, Canis lupus familiaris, Heart
# Plasma [19] = test: Plasma concentration in mongrel dog at 59 +/- 25 mg/kg, iv; type: ADME, organism-based, Canis lupus familiaris; set-up: route intravenous; conditions: in vivo
# Outline: (§2)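 Plasma withdrawn from each aconitine-treated dog when iv infusion was discontinued; drug measured by TLC densitometry.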
# [20] = Antiarrhythmic activity in mongrel dog Purkinje fiber assessed as spontaneous intrinsic rate at 20 ug/ml by Single Cell Potentials/electrophysiological technique (reference value: 22 +/- 5 BPM); type: functional, Canis lupus familiaris
# [21] = Antiarrhythmic activity in mongrel dog Purkinje fiber assessed as maximum diastolic potential at 5 ug/ml (reference value: -93 +/- 2 mV) by Single Cell Potentials/electrophysiological technique; type: functional, Canis lupus familiaris
# [22] = Antiarrhythmic activity in mongrel dog Purkinje fiber assessed as rate of phase 0 depolarization (dV/dt) at 5 ug/ml by Single Cell Potentials/electrophysiological technique (reference value: 439 +/- 47 V/s); type: functional, Canis lupus familiaris
# Canis familiaris [23] = test: Antiarrhythmic activity in aconitine-induced mongrel dog arrhythmic model assessed as decrease in ventricular rate at 59 +/- 25 mg/kg, iv after 16 +/- 10 mins from end of infusion (reference value: 205 +/- 65 BPM); type: functional, Canis lupus familiaris, Heart
# [24] = Antiarrhythmic activity in mongrel dog Purkinje fiber assessed as 90% repolarization time at 5 ug/ml by Single Cell Potentials/electrophysiological technique (reference value: 282 +/- 8 ms); type: functional, Canis lupus familiaris
# Canis familiaris [25] = test: Antiarrhythmic activity in aconitine-induced mongrel dog arrhythmic model assessed as decrease in ventricular rate rate at 50 +/- 24 mg/kg, iv after 20 +/- 3 mins from end of infusion (reference value: 205 +/- 65 BPM); type: functional, Canis lupus familiaris, Heart
# Plasma [26] = test: Plasma concentration in mongrel dog at 50 +/- 24 mg/kg, iv; type: ADME, organism-based, Canis lupus familiaris; set-up: route intravenous; conditions: in vivo; outline: as §2
# Canis familiaris [27] = test: Antiarrhythmic activity in aconitine-induced mongrel dog arrhythmic model assessed as decrease in ventricular rate rate measured at end of infusion at 50 +/- 24 mg/kg, iv (reference value: 205 +/- 65 BPM); type: functional, Canis lupus familiaris, Heart
# Plasma [28] = test: Drug metabolism in mongrel dog assessed as ester of p-acetoxy-N-(2-diethylaminoethyl)benzamide level in plasma; type: ADME, cell-free, Canis lupus familiaris
# Outline: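 Dog plasma taken at end of infusion was extracted as for the phenol but without internal standard. Spotted on silica gel F254 TLC, developed with acetone-methanol (1:1), and quantified by densitometry.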
# Canis familiaris [29] = test: Antiarrhythmic activity in aconitine-induced mongrel dog arrhythmic model assessed as atrial rate at 50 +/- 24 mg/kg, iv after 20 +/- 3 mins from end of infusion; type: functional, Canis lupus familiaris, Heart
# Canis familiaris [30] = test: Antiarrhythmic activity in aconitine-induced mongrel dog arrhythmic model assessed as mean arterial blood pressure measured at end of infusion at 50 +/- 24 mg/kg, iv (reference value: 70 +/- 8 mmHg); type: functional, Canis lupus familiaris, Artery
# Canis familiaris [31] = test: Antiarrhythmic activity in aconitine-induced mongrel dog arrhythmic model assessed as atrial rate measured at end of infusion at 50 +/- 24 mg/kg, iv; type: functional, Canis lupus familiaris, Heart
# [32] = Stability in human plasma assessed as hydrolysis at 20 ug/ml after 5 mins at room temperature; type: ADME, cell-free; conditions: read-out: Drug degradation
# Outline: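 Ester at 20 µg/ml held in fresh human plasma for 5 min at room temperature. Comparison conditions: plasma plus 10^-5 M physostigmine, and saline. Standards extracted and measured by TLC densitometry.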
# Canis familiaris [33] = test: Antiarrhythmic activity in aconitine-induced mongrel dog arrhythmic model assessed as decrease in ventricular rate rate measured at end of infusion at 48 +/- 38 mg/kg, iv (reference value: 205 +/- 65 BPM); type: functional, Canis lupus familiaris, Heart
# [34] = Antiarrhythmic activity in mongrel dog Purkinje fiber assessed as spontaneous intrinsic rate at 10 ug/ml by Single Cell Potentials/electrophysiological technique (reference value: 33 +/- 5 BPM); type: functional, Canis lupus familiaris
# [35] = Antiarrhythmic activity in mongrel dog Purkinje fiber assessed as 50% repolarization time at 20 ug/ml by Single Cell Potentials/electrophysiological technique (reference value: 223 +/- 11 ms); type: functional, Canis lupus familiaris
# Canis familiaris [36] = test: Antiarrhythmic activity in aconitine-induced mongrel dog arrhythmic model assessed as atrial rate at 48 +/- 38 mg/kg, iv after 17 +/- 16 mins from end of infusion; type: functional, Canis lupus familiaris, Heart
# [37] = Antiarrhythmic activity in mongrel dog Purkinje fiber assessed as rate of phase 0 depolarization (dV/dt) at 20 ug/ml by Single Cell Potentials/electrophysiological technique (reference value: 474 +/- 57 V/s); type: functional, Canis lupus familiaris
# [38] = Antiarrhythmic activity in mongrel dog Purkinje fiber assessed as 90% repolarization time at 10 ug/ml by Single Cell Potentials/electrophysiological technique (reference value: 274 +/- 30 ms); type: functional, Canis lupus familiaris
# [39] = Antiarrhythmic activity in mongrel dog Purkinje fiber assessed as 50% repolarization time at 10 ug/ml by Single Cell Potentials/electrophysiological technique (reference value: 244 +/- 15 ms); type: functional, Canis lupus familiaris
# Canis familiaris [40] = test: Antiarrhythmic activity in aconitine-induced mongrel dog arrhythmic model assessed as atrial rate measured at end of infusion at 48 +/- 38 mg/kg, iv; type: functional, Canis lupus familiaris, Heart
# Plasma [41] = test: Plasma concentration in mongrel dog at 48 +/- 38 mg/kg, iv; type: ADME, organism-based, Canis lupus familiaris; set-up: route intravenous; conditions: in vivo; outline: as §2
# Canis familiaris [42] = test: Antiarrhythmic activity in aconitine-induced mongrel dog arrhythmic model assessed as decrease in ventricular rate rate at 48 +/- 38 mg/kg, iv after 17 +/- 16 mins from end of infusion (reference value: 205 +/- 65 BPM); type: functional, Canis lupus familiaris, Heart
# [43] = Antiarrhythmic activity in mongrel dog Purkinje fiber assessed as rate of phase 0 depolarization (dV/dt) at 10 ug/ml by Single Cell Potentials/electrophysiological technique (reference value: 491 +/- 40 V/s); type: functional, Canis lupus familiaris
# [44] = Antiarrhythmic activity in mongrel dog Purkinje fiber assessed as 90% repolarization time at 20 ug/ml by Single Cell Potentials/electrophysiological technique (reference value: 284 +/- 12 ms); type: functional, Canis lupus familiaris
# [45] = Antiarrhythmic activity in mongrel dog Purkinje fiber assessed as spontaneous intrinsic rate at 20 ug/ml by Single Cell Potentials/electrophysiological technique (reference value: 35 +/- 7 BPM); type: functional, Canis lupus familiaris
# Canis familiaris [46] = test: Antiarrhythmic activity in aconitine-induced mongrel dog arrhythmic model assessed as mean arterial blood pressure measured at end of infusion at 48 +/- 38 mg/kg, iv (reference value: 70 +/- 8 mmHg); type: functional, Canis lupus familiaris, Artery
smiles,measurement,setting,value
CCN(CC)CCNC(=O)c1ccccc1,Activity,Mus musculus [1],inactive
same,Activity,Mus musculus [2]; Heart,inactive
CCN(CC)CCNC(=O)c1ccc(O)cc1.Cl,Activity,Canis familiaris [3],278 bpm
same,Time,[4],280 ms
same,Activity,[5],423 V/s
same,Activity,[6],127 mV
same,Drug metabolism,Plasma [7],97 µg/mL
same,ED50,Mus musculus [8],157 mg/kg
same,Activity,Canis familiaris [9],64 mmHg
same,Time,[10],250 ms
same,Activity,[11],20 bpm
same,LD50,[12],335 mg/kg
same,Activity,Canis familiaris [13],210 bpm
same,Time,[14],381 ms
same,Activity,[15],-94 mV
same,selectivity ratio,[16],2.1
same,Activity,[17],126 mV
same,Activity,Canis familiaris [18],197 bpm
same,Cp,Plasma [19],137 µg/mL
same,Activity,[20],16 bpm
same,Activity,[21],-95 mV
same,Activity,[22],396 V/s
same,Activity,Canis familiaris [23],160 bpm
same,Time,[24],344 ms
CCN(CC)CCNC(=O)c1ccc(NC(C)=O)cc1.Cl [ACECAINIDE HYDROCHLORIDE],ED50,Mus musculus [8],110 mg/kg
CCN(CC)CCNC(=O)c1ccc(OC(C)=O)cc1.Cl,Activity,Canis familiaris [25],183 bpm
same,Cp,Plasma [26],< 0.5 µg/mL
same,Activity,Canis familiaris [27],173 bpm
same,Drug metabolism,Plasma [28],< 0.5 µg/mL
same,Activity,Canis familiaris [29],373 bpm
same,Activity,Canis familiaris [30],70 mmHg
same,Activity,Canis familiaris [31],173 bpm
same,"metabolised at 5 min, 20 ug/ml",[32],60%
CCN(CC)CCNC(=O)c1ccc(N)cc1.Cl [PROCAINAMIDE HYDROCHLORIDE],Activity,Canis familiaris [33],203 bpm
same,Activity,[34],24 bpm
same,Time,[35],239 ms
same,Activity,Canis familiaris [36],283 bpm
same,ED50,Mus musculus [8],137 mg/kg
same,LD50,[12],255 mg/kg
same,Activity,[37],411 V/s
same,Time,[38],334 ms
same,selectivity ratio,[16],1.8
same,Time,[39],265 ms
same,Activity,Canis familiaris [40],225 bpm
same,Cp,Plasma [41],118 µg/mL
same,Activity,Canis familiaris [42],215 bpm
same,Activity,[43],421 V/s
same,Time,[44],316 ms
same,Activity,[45],23 bpm
same,Activity,Canis familiaris [46],68 mmHg
CCN(CC)CCNC(=O)c1ccc([N+](=O)[O-])cc1.Cl,Activity,"Mus musculus [2]; dose mg/kg 233-240, route intraperitoneal",38%
